Screening data as filed in PubChem.
ABCB6 inh 2 = blocks the human ABCB6 transporter. AID 602162. fluorescence ratio to DMSO, % at 10 µM. K562-ABCB6 porphyrin accumulation, flow cytometry, 1 h; hits give low values. 360,000 compounds, 0.19% hits. Q9NP58;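 active means fluorescence ratio to DMSO below 75%, the collection mean minus 3 SD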;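 further: signal is porphyrin accumulated inside mitochondria; 100% equals median channel fluorescence of DMSO control wells; lower ratio means ABCB6 inhibition with less porphyrin fluorescence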
Target sequence (Q9NP58 whole entry, looked up): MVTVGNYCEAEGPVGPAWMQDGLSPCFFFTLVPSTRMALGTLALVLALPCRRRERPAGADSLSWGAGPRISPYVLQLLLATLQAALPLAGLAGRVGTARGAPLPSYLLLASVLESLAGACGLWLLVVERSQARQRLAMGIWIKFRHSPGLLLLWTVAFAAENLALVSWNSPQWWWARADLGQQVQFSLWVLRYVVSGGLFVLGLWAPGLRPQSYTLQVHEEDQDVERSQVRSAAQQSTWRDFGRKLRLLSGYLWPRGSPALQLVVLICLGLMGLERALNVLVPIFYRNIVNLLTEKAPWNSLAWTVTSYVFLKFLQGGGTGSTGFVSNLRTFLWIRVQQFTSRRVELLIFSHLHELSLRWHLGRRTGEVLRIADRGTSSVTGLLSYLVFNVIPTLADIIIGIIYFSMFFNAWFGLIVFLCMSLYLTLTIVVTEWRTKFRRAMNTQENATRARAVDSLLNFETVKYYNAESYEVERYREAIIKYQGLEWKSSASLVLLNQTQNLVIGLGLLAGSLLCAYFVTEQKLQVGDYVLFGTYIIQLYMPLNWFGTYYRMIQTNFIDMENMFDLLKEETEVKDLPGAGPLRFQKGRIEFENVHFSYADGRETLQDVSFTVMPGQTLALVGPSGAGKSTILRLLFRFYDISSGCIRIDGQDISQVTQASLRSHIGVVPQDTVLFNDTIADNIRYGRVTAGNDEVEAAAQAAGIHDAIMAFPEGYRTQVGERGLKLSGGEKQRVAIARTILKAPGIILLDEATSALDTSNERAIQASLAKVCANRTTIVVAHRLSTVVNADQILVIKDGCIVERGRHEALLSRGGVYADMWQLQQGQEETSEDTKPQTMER
TNAP act hiacc = activators of human TNAP at high phosphate acceptor concentration; P05186; purified TNAP, CDP-star luminescence, 1 M DEA, 30 min; hits give high values; 0 = EDTA background, 1 = DMSO-only activity; activation factor at 20 µM; 200,000 tested, under 10 active;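 active means activation factor at least 2 at 20 µM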
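Dosing: 20 µM single point. System: human TNAP. Amount: TNAP 1/800 final. Incubation: 30 min, room temperature. Read-out: TNAP activation factor scaled between EDTA and DMSO control wells. Signal: luminescence from CDP-star hydrolysis. Medium: 1 M DEA, pH 9.8, Mg2+, Zn2+. Control set: EDTA negative control, DMSO positive control.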
TNAP inh no acc = inhibitors of human TNAP without phosphate acceptor; P05186; purified TNAP, CDP-star luminescence, 30 min; inhibition, % at 20 µM; 200,000 compounds, 0.26% hits; AID 1012;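 active means tissue-nonspecific alkaline phosphatase inhibition above about 50% at 20 µM in the single-dose screen, limit read from the data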;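 further: 0% = DMSO negative control and 100% = EDTA positive control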
TNAP inh hi DEA = blocks human TNAP under high phosphate acceptor concentration; inhibition, % at 20 µM; P05186; purified TNAP, CDP-star luminescence, 1 M DEA; 200,000 compounds, 0.03% hits;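 active means over 50% inhibition of tissue-nonspecific alkaline phosphatase at 20 µM in the single-dose screen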;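 further: plate controls were DMSO wells for no effect and EDTA-quenched wells as full inhibition for full effect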
CHT PAM = human CHT allosteric activation; Q9GZV3; CHT-expressing cells, membrane potential dye, choline EC20; hits give high values; LV-AA mutant CHT in HEK293 cells; B-score at 10 µM; 310,000 compounds, 0.49% hits; AID 488977;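 active means initial fluorescence not abnormally high and integrated response B-score, plate-corrected, over 3 SD above library mean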
CHT inh = inhibits the human high affinity choline transporter. AID 488975. CHT-expressing cells, membrane potential dye, choline response; hits give low values. 310,000 compounds, 0.86% hits. B-score at 10 µM. Q9GZV3;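 active means B-score over 3 SD under the library average, and starting fluorescence ratio not unusually high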;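 further: choline stimulus applied at its EC90 after an EC20 pre-addition; B-score computed on integrated fluorescence ratio after choline addition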
Active calls of the source: *. In the library only some 1.4% were active in any assay of this set; here they are far more common.

How did N#C/C(=C/c1ccccc1)C(=O)NCc1ccccc1 do in these assays?
ABCB6 inh 2: 106; TNAP act hiacc: 1; TNAP inh no acc: -6; TNAP inh hi DEA: -3; CHT PAM: inactive; CHT inh: inactive

Results for CCOC(=O)c1c(CN2CCCCC2)n(C)c2cc(Br)c(O)cc12 ?
ABCB6 inh 2: 105; TNAP act hiacc: 1; TNAP inh no acc: -8; TNAP inh hi DEA: 1; CHT PAM: inactive; CHT inh: inactive

What do the screens show for `CSc1nc(N)c2c3c(sc2n1)CN(C)CC3`?
ABCB6 inh 2: 101; CHT PAM: 7.7*; CHT inh: inactive

Results for CCOC(=O)N1CCN(C2=Nc3cccc4cccc2c34)CC1 ?
ABCB6 inh 2: 96; TNAP act hiacc: 0.9; TNAP inh no acc: 2; TNAP inh hi DEA: 6; CHT PAM: inactive; CHT inh: -7.1*

Results for c1csc(-c2nn3c(Cn4nnc5ccccc54)nnc3s2)c1 ?
ABCB6 inh 2: 100; TNAP act hiacc: 1; TNAP inh no acc: 62*; TNAP inh hi DEA: -4; CHT PAM: inactive; CHT inh: inactive

How did Cc1ccc(Cl)cc1NC(=S)NCc1cccn1C do in these assays?
ABCB6 inh 2: 73*; TNAP act hiacc: 1; TNAP inh no acc: -17; TNAP inh hi DEA: -3; CHT PAM: inactive; CHT inh: inactive

Results for COc1ccc2nc(N/C(N)=N/C(=S)Nc3cccc(C)c3)nc(C)c2c1 ?
ABCB6 inh 2: 102; TNAP act hiacc: 1; TNAP inh no acc: -5; TNAP inh hi DEA: 1; CHT PAM: inactive; CHT inh: inactive

What do the screens show for `COc1ccccc1N1CCN(/N=C/C=C/c2ccccc2[N+](=O)[O-])CC1`?
ABCB6 inh 2: 89; CHT PAM: inactive; CHT inh: inactive

What do the screens show for `C=CCOc1ccc(/C=C2\SC(=S)N(NS(=O)(=O)c3ccccc3)C2=O)cc1`?
ABCB6 inh 2: 90; CHT PAM: inactive; CHT inh: -6.2*

What do the screens show for `Cc1ccc([N+](=O)[O-])c2cccnc12`?
ABCB6 inh 2: 101; TNAP act hiacc: 1; TNAP inh no acc: 5; TNAP inh hi DEA: -2; CHT PAM: inactive; CHT inh: inactive

Results for CCCN(CCC)CCCNC(=S)Nc1ccc2nc(N3CCCC3)cc(C)c2c1 ?
ABCB6 inh 2: 96; TNAP act hiacc: 1; TNAP inh no acc: -4; TNAP inh hi DEA: -3; CHT PAM: inactive; CHT inh: -9.5*

Results for COc1cccc(OC)c1C(=O)Nc1ccc(S(=O)(=O)Nc2cc(C)nc(C)n2)cc1 ?
ABCB6 inh 2: 106; TNAP act hiacc: 1; TNAP inh no acc: -10; TNAP inh hi DEA: -4; CHT PAM: inactive; CHT inh: -5.3*

How did O=C(OCc1nc2ccsc2c(=O)[nH]1)c1ccco1 do in these assays?
ABCB6 inh 2: 104; CHT PAM: inactive; CHT inh: inactive

Results for CC(C)C(NC(=O)c1ccccc1NC(=O)C(C)(C)C)C(=O)N1CCOCC1 (configuration not stated) ?
ABCB6 inh 2: 102

Results for COc1cccc(C(=O)N2CCN(Cc3ccccc3C(F)(F)F)CC2)c1 ?
ABCB6 inh 2: 109; TNAP act hiacc: 1; TNAP inh no acc: -7; TNAP inh hi DEA: -2; CHT PAM: inactive; CHT inh: inactive

Results for Cn1c(=O)c2c(nc(SCCN3CCOCC3)n2Cc2ccc(F)cc2)n(C)c1=O ?
ABCB6 inh 2: 91; TNAP act hiacc: 1; TNAP inh no acc: -7; TNAP inh hi DEA: 0; CHT PAM: inactive; CHT inh: inactive

Results for Oc1c(Br)cc(/C=N/n2c(-c3ccccc3)n[nH]c2=S)cc1Br ?
ABCB6 inh 2: 99; CHT PAM: inactive; CHT inh: inactive

How did O=C(O)CN1C(=O)/C(=C\c2cc([N+](=O)[O-])ccc2OCc2ccccc2Cl)SC1=S do in these assays?
ABCB6 inh 2: 100; CHT PAM: inactive; CHT inh: -6.2*

How did CCS(=O)(=O)c1ncc(Cl)c(C(=O)Nc2ccc(S(=O)(=O)N(C)c3ccccc3)cc2)n1 do in these assays?
ABCB6 inh 2: 39*; CHT PAM: inactive; CHT inh: inactive

How did COc1cc(C(=O)Nc2cc(-c3ccccc3)[nH]n2)cc(OC)c1OC do in these assays?
ABCB6 inh 2: 101; TNAP act hiacc: 1.1; TNAP inh no acc: 63*; TNAP inh hi DEA: -6; CHT PAM: inactive; CHT inh: inactive

Results for CCC(=O)Nc1ccc(/C(C)=N\NC(=O)c2ccc(C)s2)cc1 ?
ABCB6 inh 2: 90; TNAP act hiacc: 1.1; TNAP inh no acc: -2; TNAP inh hi DEA: -6; CHT PAM: inactive; CHT inh: inactive

How did O=C(O)CCCN1C(=O)/C(=C\c2ccccc2OCc2ccccc2)SC1=S do in these assays?
ABCB6 inh 2: 98; CHT PAM: inactive; CHT inh: -7.7*

Results for Cc1ccc(C)c(N2CCN(C(=O)C3CCCN(c4ncnc5c4nc4n5CCCCC4)C3)CC2)c1 (configuration not stated) ?
ABCB6 inh 2: 98; CHT PAM: inactive; CHT inh: -7.4*

Results for Cc1ccc(C(C)C)cc1OCC(=O)Nc1ccc(N2CCCCC2)cc1 ?
ABCB6 inh 2: 105; CHT PAM: inactive; CHT inh: inactive

What do the screens show for `CCS(=O)(=O)n1nc(-c2ccc(Cl)cc2)nc1SCc1ccccc1`?
TNAP act hiacc: 1; TNAP inh no acc: 62*; TNAP inh hi DEA: -3; CHT PAM: inactive; CHT inh: inactive

What do the screens show for `CCSc1nc(N)c2c3c(sc2n1)CN(C)CC3`?
TNAP act hiacc: 1; TNAP inh no acc: -1; TNAP inh hi DEA: -4; CHT PAM: 6.3*; CHT inh: inactive

Results for CCCCCCn1c(SCCN2CCOCC2)nc2c1c(=O)[nH]c(=O)n2C ?
ABCB6 inh 2: 102; TNAP act hiacc: 1; TNAP inh no acc: -1; TNAP inh hi DEA: -1; CHT PAM: inactive; CHT inh: inactive

Results for CC(CNC(=O)c1cc(Cl)ccc1[N+](=O)[O-])NC(=O)c1cc(Cl)ccc1[N+](=O)[O-] (configuration not stated) ?
ABCB6 inh 2: 90; TNAP act hiacc: 1; TNAP inh no acc: -10; TNAP inh hi DEA: -1; CHT PAM: inactive; CHT inh: inactive

What do the screens show for `Cc1noc(C)c1C(=O)Nc1ccc(F)cc1F`?
ABCB6 inh 2: 96; TNAP act hiacc: 1; TNAP inh no acc: 1; TNAP inh hi DEA: -2; CHT PAM: inactive; CHT inh: inactive
